Results from different studies.
ERBB2: Receptor tyrosine-protein kinase erbB-2 (ERBB2, Homo sapiens, UniProt P04626)
ABL1 non-phosphorylated: Tyrosine-protein kinase ABL1, non-phosphorylated (ABL1, Homo sapiens, UniProt P00519)

SMILES	target	read-out	method	pH	setting	Kd
CC(C)C[C@H](NC(=O)[C@H](CO)NC(=O)[C@H](Cc1ccc(O)cc1)NC(=O)[C@H](CS)NC(=O)[C@H](CS)NC(=O)[C@@H](N)CCCCN)C(=O)O	ERBB2	binding	fluorescence	pH 7.4		180 nM
Cc1ccc(NC(=O)c2ccc(CN3CCS(=N)(=O)CC3)cc2)cc1Nc1nccc(-c2cccnc2)n1	ABL1 non-phosphorylated	binding	competition with immobilised ligand			79 nM
CCCN1CCN(c2ccc(-c3cncc(Cl)c3N3CCC4(CCNC4=O)CC3)cc2)CC1	Nicotinamide phosphoribosyltransferase (NAMPT, Homo sapiens, UniProt P43490)	cell-free assay			lysate	6420 nM
COc1cc(Nc2ncc3c(n2)-c2ccc(Cl)cc2C(c2c(F)cccc2OC)=NC3)ccc1C(=O)O	Protein-tyrosine kinase 2-beta (PTK2B, Homo sapiens, UniProt Q14289)	binding			lysate	2990 nM
NS(=O)(=O)c1ccc(C(F)(F)F)cc1	Carbonic anhydrase 2 (CA2, Homo sapiens, UniProt P00918)	binding	ITC			~70 nM
FC(F)(F)c1n[nH]cc1-c1nc2ccc3[nH]ncc3c2c2c1CCCC2	ABL1 non-phosphorylated	binding	competition with immobilised ligand			5800 nM
N#CC1(c2ccc(NC(=O)c3cccnc3NCc3ccncc3)cc2)CCCC1	AMP-activated protein kinase (AMPK) alpha-1/beta-1/gamma-1 (PRKAG1/PRKAA1/PRKAB1, Homo sapiens, UniProt P54619+Q13131+Q9Y478)	binding	SPR			2490 nM
CC#CC(=O)N1CC[C@@H](n2cc(-c3ccc(Oc4c(F)cccc4F)cc3)c3c(N)n[nH]c(=O)c32)C1	ERBB2	binding	competition with immobilised ligand			> 3000 nM
Cc1cnc(-c2ccc(-c3ccc(NC(=O)Nc4c(F)cc(F)cc4F)cc3F)c3c2C(=O)NC3)[nH]1	Tyrosine-protein kinase ITK/TSK (ITK, Homo sapiens, UniProt Q08881)	binding	competition with immobilised ligand			5.9 nM
COc1ccc2c(c1)sc(-c1ccc(N(C)C)cc1)[n+]2C	Alpha-synuclein, fibril (SNCA, Homo sapiens, UniProt P37840)	binding	SPR			72300 nM
Cc1cc2nc3c(=O)[nH]c(=O)nc-3n(C[C@H](O)[C@H](O)[C@H](O)COP(=O)(O)OP(=O)(O)OC[C@H]3O[C@@H](n4cnc5c(N)ncnc54)[C@H](O)[C@@H]3O)c2cc1C	Cytotoxic granule associated RNA binding protein TIA1 (TIA1, Homo sapiens, UniProt P31483)	binding			lysate	38 nM
Cc1cc(Nc2cc3ncccc3c(N[C@@H]3C[C@H]4CC[C@@H](C3)N4CCC#N)n2)n[nH]1	STE20-like serine/threonine-protein kinase (SLK, Homo sapiens, UniProt Q9H2G2)	binding	competition with immobilised ligand			110 nM
